Data from ChEMBL document CHEMBL1629583, “Establishment of in vitro susceptibility testing methodologies and comparative activities of piperacillin in combination with the penem {beta}-lactamase inhibitor BLI-489” (2009).

Key:
Type in all cases: functional
[1] = system: Enterococcus durans; assay: Antimicrobial activity against Enterococcus durans clinical isolate after 18 to 22 hrs by broth microdilution method in presence of beta-lactamase inhibitor BLI-489
Outline: (§1)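 CLSI broth microdilution in Mueller-Hinton II broth. Piperacillin serial dilutions were combined with BLI-489 held constant at 4 μg/ml. Inoculum was 10^5 CFU/ml. Plates were incubated 18 to 22 h at 35°C in ambient air. MIC was the lowest concentration completely inhibiting growth seen by the unaided eye. Piperacillin-tazobactam interpretive criteria were applied.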

[2] = system: Stenotrophomonas maltophilia; assay: Antimicrobial activity against Stenotrophomonas maltophilia clinical isolate after 18 to 22 hrs by broth microdilution method in presence of beta-lactamase inhibitor BLI-489
Outline: (§2)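 CLSI broth microdilution in Mueller-Hinton II broth. Serial dilutions of piperacillin were tested with BLI-489 held at a constant 4 μg/ml. Inoculum was 10^5 CFU/ml. Plates were incubated 18 to 22 h at 35°C in ambient air. MIC was the lowest concentration giving complete growth inhibition by unaided eye.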

[3] = system: Bacteroides fragilis; assay: Antimicrobial activity against Bacteroides fragilis clinical isolate after 18 to 22 hrs by broth microdilution method in presence of beta-lactamase inhibitor Tazobactam
[4] = system: Acinetobacter lwoffii; assay: Antimicrobial activity against Acinetobacter lwoffii clinical isolate after 18 to 22 hrs by broth microdilution method in presence of beta-lactamase inhibitor BLI-489; outline: as §1
[5] = system: Citrobacter freundii; assay: Antimicrobial activity against AmpC beta-lactamase-producing Citrobacter freundii clinical isolate after 18 to 22 hrs by broth microdilution method in presence of beta-lactamase inhibitor BLI-489; outline: as §1
[6] = system: Enterococcus durans; assay: Antimicrobial activity against Enterococcus durans clinical isolate after 18 to 22 hrs by broth microdilution method in presence of beta-lactamase inhibitor Tazobactam
Outline: (§3)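 Piperacillin-tazobactam was tested on recent clinical isolates by CLSI broth microdilution in Mueller-Hinton II broth, with tazobactam at constant 4 μg/ml. Wells held 10^5 CFU/ml and were incubated 18 to 22 h at 35°C in ambient air. MIC was the lowest concentration with no growth visible to the unaided eye.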

[7] = system: Klebsiella pneumoniae; assay: Antimicrobial activity against Klebsiella pneumoniae clinical isolate after 18 to 22 hrs by broth microdilution method in presence of beta-lactamase inhibitor Tazobactam
Outline: (§4)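 Piperacillin-tazobactam was tested by CLSI broth microdilution in Mueller-Hinton II broth against clinical isolates. Inoculum was 10^5 CFU/ml, with 18 to 22 h incubation at 35°C in ambient air. MIC was read as the lowest concentration completely inhibiting visible growth.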

[8] = system: Peptostreptococcus anaerobius; assay: Antimicrobial activity against Peptostreptococcus anaerobius clinical isolate after 18 to 22 hrs by broth microdilution method in presence of beta-lactamase inhibitor BLI-489
[9] = system: Morganella morganii; assay: Antimicrobial activity against Morganella morganii clinical isolate after 18 to 22 hrs by broth microdilution method in presence of beta-lactamase inhibitor BLI-489; outline: as §2
[10] = system: Escherichia coli; assay: Antimicrobial activity against class A extended spectrum beta-lactamase- and class D OXA- producing Escherichia coli clinical isolate after 18 to 22 hrs by broth microdilution method in presence of beta-lactamase inhibitor Tazobactam
[11] = system: Parvimonas micra; assay: Antimicrobial activity against Peptostreptococcus micros clinical isolate after 18 to 22 hrs by broth microdilution method in presence of beta-lactamase inhibitor BLI-489
[12] = system: Klebsiella pneumoniae; assay: Antimicrobial activity against class A extended spectrum beta-lactamase- and class D OXA- producing Klebsiella pneumoniae clinical isolate after 18 to 22 hrs by broth microdilution method in presence of beta-lactamase inhibitor BLI-489; outline: as §2
[13] = system: Enterococcus gallinarum; assay: Antimicrobial activity against Enterococcus gallinarum clinical isolate after 18 to 22 hrs by broth microdilution method in presence of beta-lactamase inhibitor BLI-489; outline: as §2
[14] = system: Enterococcus casseliflavus; assay: Antimicrobial activity against Enterococcus casseliflavus clinical isolate after 18 to 22 hrs by broth microdilution method in presence of beta-lactamase inhibitor Tazobactam; outline: as §3
[15] = system: Enterococcus faecium; assay: Antimicrobial activity against Enterococcus faecium clinical isolate after 18 to 22 hrs by broth microdilution method in presence of beta-lactamase inhibitor Tazobactam; outline: as §4
[16] = system: Citrobacter freundii; assay: Antimicrobial activity against Citrobacter freundii clinical isolate after 18 to 22 hrs by broth microdilution method in presence of beta-lactamase inhibitor Tazobactam; outline: as §3
[17] = system: Clostridium perfringens; assay: Antimicrobial activity against Clostridium perfringens clinical isolate after 18 to 22 hrs by broth microdilution method in presence of beta-lactamase inhibitor BLI-489
[18] = system: Escherichia coli; assay: Antimicrobial activity against Escherichia coli clinical isolate after 18 to 22 hrs by broth microdilution method in presence of beta-lactamase inhibitor BLI-489; outline: as §2
[19] = system: Providencia rettgeri; assay: Antimicrobial activity against Providencia rettgeri clinical isolate after 18 to 22 hrs by broth microdilution method in presence of beta-lactamase inhibitor Tazobactam; outline: as §4
[20] = system: Staphylococcus epidermidis; assay: Antimicrobial activity against methicillin-susceptible Staphylococcus epidermidis clinical isolate after 18 to 22 hrs by broth microdilution method in presence of beta-lactamase inhibitor BLI-489
Outline: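 Piperacillin serially diluted with BLI-489 held at a constant 4 μg/ml, by CLSI broth microdilution in Mueller-Hinton II broth. Inoculum was 10^5 CFU/ml. Plates were incubated 18 to 22 h at 35°C in ambient air. MIC was the lowest concentration completely inhibiting growth seen by the unaided eye.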

[21] = system: Enterococcus faecalis; assay: Antimicrobial activity against vancomycin-resistant Enterococcus faecalis clinical isolate after 18 to 22 hrs by broth microdilution method in presence of beta-lactamase inhibitor Tazobactam
Outline: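 CLSI broth microdilution in Mueller-Hinton II broth. Antibiotic in serial dilution with the β-lactamase inhibitor held at a constant 4 μg/ml. Inoculum 10^5 CFU/ml. Incubated 18 to 22 h at 35°C in ambient air.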

[22] = system: Acinetobacter calcoaceticus; assay: Antimicrobial activity against Acinetobacter calcoaceticus clinical isolate after 18 to 22 hrs by broth microdilution method in presence of beta-lactamase inhibitor Tazobactam; outline: as §3
[23] = system: Haemophilus parainfluenzae; assay: Antimicrobial activity against Haemophilus parainfluenzae clinical isolate after 18 to 22 hrs by broth microdilution method in presence of beta-lactamase inhibitor BLI-489
Outline: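 Haemophilus isolates were tested in Haemophilus test medium by CLSI broth microdilution. Serial piperacillin dilutions carried BLI-489 fixed at 4 μg/ml. Inoculum was 10^5 CFU/ml, incubated 18 to 22 h at 35°C in ambient air. MIC was the lowest concentration completely inhibiting growth by eye.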

## CCN1CCN(C(=O)N[C@@H](C(=O)N[C@@H]2C(=O)N3[C@@H]2SC(C)(C)[C@@H]3C(=O)O)c2ccccc2)C(=O)C1=O [PIPERACILLIN]
[1]
  MIC50: 2 µg/mL
  MIC90: 8 µg/mL
[2]
  MIC50: > 128 µg/mL
  MIC90: > 128 µg/mL
[3]
  MIC50: 0.06 µg/mL
  MIC90: 0.25 µg/mL
[4]
  MIC50: 4 µg/mL
  MIC90: 16 µg/mL
[5]
  MIC50: 4 µg/mL
  MIC90: 64 µg/mL
[6]
  MIC50: 4 µg/mL
  MIC90: 16 µg/mL
[7]
  MIC50: 2 µg/mL
  MIC90: 16 µg/mL
[8]
  MIC: ≤ 0.015 µg/mL
  MIC50: ≤ 0.015 µg/mL
  MIC90: ≤ 0.015 µg/mL
[9]
  MIC50: 0.25 µg/mL
  MIC90: 1 µg/mL
[10]
  MIC50: 1 µg/mL
  MIC90: 2 µg/mL
[11]
  MIC: ≤ 0.015 µg/mL
  MIC50: ≤ 0.015 µg/mL
  MIC90: ≤ 0.015 µg/mL
[12]
  MIC50: 8 µg/mL
  MIC90: 64 µg/mL
[13]
  MIC50: 2 µg/mL
  MIC90: 8 µg/mL
[14]
  MIC50: 4 µg/mL
  MIC90: 16 µg/mL
[15]
  MIC50: 32 µg/mL
  MIC90: > 128 µg/mL
[16]
  MIC50: 64 µg/mL
  MIC90: 128 µg/mL
[17]
  MIC: ≤ 0.015 µg/mL
  MIC50: ≤ 0.015 µg/mL
  MIC90: ≤ 0.015 µg/mL
[18]
  MIC50: 64 µg/mL
  MIC90: 128 µg/mL
[19]
  MIC50: 2 µg/mL
  MIC90: 16 µg/mL
[20]
  MIC: ≤ 0.004 µg/mL
  MIC50: ≤ 0.004 µg/mL
  MIC90: ≤ 0.004 µg/mL
[21]
  MIC50: 2 µg/mL
  MIC90: > 128 µg/mL
[22]
  MIC50: > 128 µg/mL
  MIC90: > 128 µg/mL
[23]
  MIC: ≤ 0.004 µg/mL
  MIC50: ≤ 0.004 µg/mL
  MIC90: ≤ 0.004 µg/mL
